From PubChem
DNMT1 inh: inhibitors of human DNMT1; P26358; DNMT1 molecular beacon, Hinp1I cleavage, fluorescence; inhibition (reported as % activation of signal), % at 10 µM; 0.83% of 360,000 active; AID 588458; in the data active = inhibition above about 50%
Scp1 inh: blocks human Scp-1 phosphatase activity; Recombinant Scp1, phosphopeptide, malachite green phosphate absorbance; inhibition, % at 20 µM; AID 493091; Q9GZU7; 0.88% of 340,000 active;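 active = inhibition above about 50% at 20 µM, limit read from the data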;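 also: plate controls were DMSO wells with enzyme for no effect and wells lacking enzyme for full effect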
Target sequence (Q9GZU7 76-261 limits assumed): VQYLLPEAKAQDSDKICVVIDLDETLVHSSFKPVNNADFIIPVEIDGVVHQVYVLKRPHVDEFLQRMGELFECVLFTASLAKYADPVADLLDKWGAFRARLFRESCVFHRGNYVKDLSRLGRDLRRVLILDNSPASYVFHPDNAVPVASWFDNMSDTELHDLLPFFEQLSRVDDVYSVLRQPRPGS
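Material: truncated SCP-1 phosphatase (76-261aa) / Buffer or medium: 50 mM Tris acetate pH 5.5, 0.005% Tween-20, 10 mM MgCl2 / Compound dosing: one concentration, 20 µM, with 1.0% DMSO / Incubation: 45 min room-temperature reaction, 5 min colour, 30 min stabiliser / Detection: colorimetric free-phosphate detection, absorbance 630 nm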
SUMO1 PPI mod: alters human SUMO1 binding to SIM partners; P63165; SUMO1 binding to a labelled peptide, TR-FRET, 1 h; inhibition, % at 20 µM; 0.33% of 360,000 active; in the data active = inhibition above about 37%
Target sequence (P63165 whole entry, looked up): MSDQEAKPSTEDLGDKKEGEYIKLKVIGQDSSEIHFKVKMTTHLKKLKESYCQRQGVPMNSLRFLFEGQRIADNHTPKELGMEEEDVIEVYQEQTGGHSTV
STEP inh: inhibitors of human striatal-enriched phosphatase STEP; P54829; recombinant STEP, OMFP fluorogenic substrate, fluorescence; inhibition, % at 20 µM; 0.25% of 360,000 active; AID 588621;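 active = inhibition at 20 µM, scaled per plate between control wells, above about 37%, limit read from the data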;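 also: 0% = DMSO with enzyme and substrate and 100% = substrate only without enzyme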
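Material: STEP (striatal-enriched tyrosine phosphatase) enzyme, cell-free | Medium: 50 mM Bis-Tris pH 6.0 with 2.5 mM DTT and 0.005% Tween 20 | Read-out: Percent inhibition scaled to no-enzyme and uninhibited-enzyme controls, plate-pattern corrected | Signal: Fluorescence read at 480 nm ex / 540 nm em | Times: 20 min reaction, room temperature, in the dark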
LMPTP block: LMPTP (human) inhibition | inhibition, % at 20 µM | 0.22% of 360,000 active | recombinant LMPTP-A, OMFP fluorogenic substrate, fluorescence intensity | P24666 | AID 651560;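 active = compounds that cut the enzyme signal by at least half of the control window in the single-dose screen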;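 also: plate controls were DMSO wells with enzyme plus substrate for no effect and substrate without enzyme for full effect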
Target sequence (P24666 whole entry, looked up): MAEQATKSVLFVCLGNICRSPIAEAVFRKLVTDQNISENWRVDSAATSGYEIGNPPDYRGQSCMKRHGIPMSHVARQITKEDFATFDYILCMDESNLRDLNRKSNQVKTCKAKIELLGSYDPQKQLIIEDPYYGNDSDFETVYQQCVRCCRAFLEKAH
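Assay system: LMPTP-A phosphatase enzyme | Input: 0.625 nM enzyme | Also added: Fluorogenic phosphatase substrate OMFP at 400 µM final | Compound dosing: One test concentration per compound, 20 µM, with 3% DMSO overall | Schedule: 50 min enzyme reaction at room temperature, protected from light | Signal: Fluorescence intensity | Benchmarks: no-enzyme and uninhibited controls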
Scp1 confirm: confirmation of human Scp-1 phosphatase inhibitors; shares compounds with Scp1 inh; recombinant SCP-1 catalytic domain, phosphate release, malachite green absorbance; inhibition, % at 20 µM; 61% of 2,500 active; AID 540281;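 also: plate controls were DMSO with enzyme for no effect and buffer wells lacking enzyme for full effect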
Scp-1 MG ctr: colorimetric interference in Scp-1 counter-screen; apparent inhibition (interference), % at 20 µM; Colorimetric interference counterscreen, malachite green absorbance 630 nm; AID 540313; shares compounds with Scp1 inh; 2,500 tested, under 10 active;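 also: compounds added after enzyme reaction finished so only phosphate colour detection is probed; plate controls were DMSO wells with completed Scp-1 reaction for no effect and substrate wells lacking enzyme for full effect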
Scp1 DSF: binds human Scp-1, shifting its melting temperature. 25% of 1,500 active. Recombinant SCP1, Sypro Orange thermal shift Tm. AID 540329. thermal shift relative to vanadate control, % at 40 µM. shares compounds with Scp1 inh;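 active = substances whose mean melting-temperature shift, as a percentage of the reference inhibitor's shift, reaches about 5.3%, limit read from the data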;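 also: 0% = Tm of DMSO wells and 100% = Tm with sodium orthovanadate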
DNMT1 confirm: DNMT1 inhibition confirmation, single concentration; shares compounds with DNMT1 inh; DNMT1 molecular beacon HinP1I cleavage, fluorescence; inhibition, % at 10 µM; 8% of 2,300 active;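 active = average inhibition of at least 30% in the single-concentration confirmation test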
DNMT1 interf: beacon fluorescence artifact counter-screen. activation (fluorescence interference), % at 10 µM. DNMT1 molecular beacon spectral interference counterscreen, fluorescence 485/520. shares compounds with DNMT1 inh. 1% of 2,300 active. AID 602387;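 active = activation of at least 30% at 10 µM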;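 also: DNMT1 catalytic domain with a HinP1I cleavage step and a FAM/dabcyl DNA beacon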
The depositor's hits bear a star; . = not tested or not shown; + = active, no number. The list is not random: actives were taken first. Their share in the collection is about 1.7%.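 The calls were made as follows, unless noted: active = inhibition of at least 30% at 20 µM; inactive = the rest.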

SMILES	DNMT1 inh	Scp1 inh	SUMO1 PPI mod	STEP inh	LMPTP block	Scp1 confirm	Scp-1 MG ctr	Scp1 DSF	DNMT1 confirm	DNMT1 interf
CCOc1cccc(=O)c2c(C)n(-c3ccc(C(=O)O)cc3)c(C)c12	94*	60*	41*	31	3	55*	-4	15*	2	0
O=c1c2ccccc2nc2sc(Nc3ccc(F)cc3)nn12	50	92*	-61	37	4	74*	-17	-10	2	-1
Cc1ccc(CC#N)c(-c2c(CC#N)ccc(C)c2C)c1C	4	.	-2	1	-1	.	.	.	.	.
C=CCn1c(O)c(N=NC(=O)CNC(=O)/C=C/c2ccco2)c2ccccc21	93*	90*	-6	12	21	48*	-17	5	11	2
CC(CS(=O)(=O)c1ccc2c(c1)NC(=O)CS2)C(=O)NCc1ccccc1Cl (configuration not stated)	93*	76*	90*	5	2	81*	6	4	17	4
O=C(O)C1C2C=CC(CC2)C1C(=O)O (configuration not stated)	77*	102*	34	35	0	72*	-10	1	4	6
O=C(COc1cccc([N+](=O)[O-])c1)N/N=C/c1ccco1	59*	63*	-14	14	18	45*	-11	-13	0	2
COc1ccc(C2=NN(CCC(=O)NC3CCCCC3C)C(=O)CC2)cc1 (configuration not stated)	-1	.	-1	0	-1	.	.	.	.	.
O=[N+]([O-])c1cc(F)cc(F)c1Nc1ccc(F)cc1	7	-8	-44	1	0	.	.	.	.	.
O=c1c2c(nc3cc(-c4ccccc4Cl)[nH]n13)CCS2	77*	64*	12	5	33	12	-9	.	1	2
O=C(CN1C(=O)CCSc2ccc(S(=O)(=O)N3CCOCC3)cc21)Nc1cccc(F)c1	7	44	26	29	5	.	.	.	.	.
Cc1ccc(C(=O)OCC(=O)c2ccc(CC(=O)N3CCOCC3)s2)c(C)c1	55*	72*	-3	6	10	78*	-5	6.7*	9	2
O=C(NC1CCC(O)CC1)c1cc(-c2ccco2)nc2ccccc12 (configuration not stated)	57*	51*	0	2	10	57*	-13	5	13	3
CC(C)[C@H](NC(=O)Cc1ccccc1)C(=O)OCc1cc(=O)n2c(n1)sc1ccccc12	88*	76*	3	4	22	59*	-16	-8	3	3
Cc1nc([N+](=O)[O-])cn1Cc1cccc2ccccc12	-1	-9	-11	1	-1	.	.	.	.	.
CCN(CC)CCCNc1ncnc2ccccc12	-6	-10	-23	-3	5	.	.	.	.	.
CCOc1ccc2noc3c2c1C(=O)c1ccccc1-3	+	-8	-17	-158	-27	.	.	.	140*	134*
COc1ccc(C(=O)N/N=C/c2ccc(OC)c(COc3ccccc3)c2)cc1	-4	0	-4	2	0	.	.	.	.	.
Cc1ccc(NC(=O)c2cc(-c3ccco3)nc3ccccc23)cc1S(=O)(=O)N1CCOCC1	68*	65*	1	0	13	36*	-4	7.1*	10	3
CC(/C=C/c1ccc(C)o1)=C\C(=O)O	4	-4	0	2	-2	.	.	.	.	.
Cc1cc(C(=O)N/N=C/c2ccc(-c3ccccc3Cl)o2)n[nH]1	36	60*	0	10	16	58*	-17	-8	.	.
CC1C=CC(C)C(C(=O)O)C1C(=O)O (configuration not stated)	61*	86*	9	3	-1	55*	-20	-26	0	1
O=S(=O)(c1ccc(Br)cc1)c1nc(-c2ccccc2)oc1NCCN1CCOCC1	-1	-5	-4	4	0	.	.	.	.	.
O=C(NCCc1ccccc1F)C1CCC(=O)N(Cc2ccccc2F)C1 (configuration not stated)	0	-5	-1	0	0	.	.	.	.	.
Cc1ccc(C)c(NC(=O)CN(C)C(=O)c2cccc(-n3cccc3)c2)c1	94*	79*	15	4	8	58*	-21	-8	9	2
SMILES	DNMT1 inh	Scp1 inh	SUMO1 PPI mod	STEP inh	LMPTP block	Scp1 confirm	Scp-1 MG ctr	Scp1 DSF	DNMT1 confirm	DNMT1 interf
O=C(Nc1ccc(F)cc1)C(c1cc2ccccc2o1)N1CCN(c2ccncc2)CC1 (configuration not stated)	.	.	-10	.	2	.	.	.	.	.
Cc1csc(NC(=O)C(C)Oc2ccc(Cl)cc2C)n1 (configuration not stated)	1	-6	3	-2	0	.	.	.	.	.
Cc1cc(N2CCN(C)CC2)nc(-c2ccccc2O)n1	0	-11	5	0	0	.	.	.	.	.
O=C1[C@@H]2[C@@H](CN3CN(c4ccccc4)N=C(c4ccccc4)[C@@]23c2ccccc2)C(=O)N1c1ccccc1	-7	-13	7	11	1	.	.	.	.	.
CCC(C)C(NS(=O)(=O)c1ccc(C)cc1)C(=O)NCCCN1CCOCC1 (configuration not stated)	2	-5	2	1	-4	.	.	.	.	.
COc1ccc(C(=O)N/N=C/c2ccc(OC(=O)c3cccc4ccccc34)c([N+](=O)[O-])c2)cc1	53*	92*	-16	7	7	65*	-25	6.6*	5	0
N=C1/C(=C/c2ccco2)C(=O)N=C2SC(CC(=O)N3CCCC3)=NN12	64*	73*	4	13	4	63*	-15	-5	6	6
